Measurements published in ChEMBL document CHEMBL1133729, “Design, synthesis, and structure-activity relationships of phthalimide-phenylpiperazines: a novel series of potent and selective alpha(1)(a)-adrenergic receptor antagonists” (J Med Chem, 2000).

Legend:
[1] = molecular target: T1, Alpha-1B adrenergic receptor (Homo sapiens, UniProt P35368); assay: Binding affinity towards cloned human alpha-1B adrenergic receptor was determined using [125]-HEAT as radioligand
T1 sequence (P35368 whole entry): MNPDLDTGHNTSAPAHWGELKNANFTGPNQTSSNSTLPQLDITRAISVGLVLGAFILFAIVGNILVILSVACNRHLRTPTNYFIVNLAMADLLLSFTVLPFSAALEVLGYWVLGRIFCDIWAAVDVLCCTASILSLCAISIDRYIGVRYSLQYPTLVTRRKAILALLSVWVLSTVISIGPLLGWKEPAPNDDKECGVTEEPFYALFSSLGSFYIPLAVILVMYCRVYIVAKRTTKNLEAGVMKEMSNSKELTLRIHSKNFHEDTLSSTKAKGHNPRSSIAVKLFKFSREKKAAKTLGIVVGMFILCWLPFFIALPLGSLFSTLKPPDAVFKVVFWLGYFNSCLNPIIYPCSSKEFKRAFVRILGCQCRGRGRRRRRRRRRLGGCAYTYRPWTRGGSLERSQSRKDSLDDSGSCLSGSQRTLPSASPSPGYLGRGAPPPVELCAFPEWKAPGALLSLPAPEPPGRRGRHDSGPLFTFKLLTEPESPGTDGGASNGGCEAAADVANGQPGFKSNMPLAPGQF
Procedure, shortened: (§1)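 Human α1a, α1b and α1d cDNAs transiently expressed in COS-1 cells (DEAE-dextran); membranes harvested 72 h post-transfection. Competition versus 50 pM [125I]HEAT (final), 0.1 pM–10 μM test compound in half-log steps, in TNE buffer pH 7.4. Membrane protein 0.1 μg (α1a, α1b) or 2.6 μg (α1d); 1 h at 25 °C. Filtration, scintillation counting; Ki = IC50/(1 + [L]/Kd). Ratios are subtype Ki over α1a Ki.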

[2] = molecular target: T2, Alpha-1A adrenergic receptor (Homo sapiens, UniProt P35348); assay: Binding affinity towards cloned human alpha-1A adrenergic receptor was determined using [125]-HEAT as radioligand
T2 sequence (P35348 whole entry): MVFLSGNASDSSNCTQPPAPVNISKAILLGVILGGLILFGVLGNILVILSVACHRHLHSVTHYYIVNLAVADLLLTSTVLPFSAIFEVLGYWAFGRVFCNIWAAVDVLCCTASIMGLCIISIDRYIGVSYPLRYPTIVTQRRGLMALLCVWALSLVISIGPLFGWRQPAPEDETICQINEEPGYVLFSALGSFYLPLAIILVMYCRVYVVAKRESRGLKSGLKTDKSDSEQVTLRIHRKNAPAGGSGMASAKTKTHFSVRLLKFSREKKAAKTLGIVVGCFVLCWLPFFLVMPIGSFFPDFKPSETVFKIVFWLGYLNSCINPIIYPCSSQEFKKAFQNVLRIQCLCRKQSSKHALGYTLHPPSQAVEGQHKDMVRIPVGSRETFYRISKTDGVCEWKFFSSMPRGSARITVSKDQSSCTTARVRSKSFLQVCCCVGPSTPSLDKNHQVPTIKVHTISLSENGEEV

[3] = molecular target: T3, Alpha-1D adrenergic receptor (Homo sapiens, UniProt P25100); assay: Binding affinity towards cloned human alpha-1D adrenergic receptor was determined using [125]-HEAT as radioligand; procedure, shortened: as §1
T3 sequence (P25100 whole entry): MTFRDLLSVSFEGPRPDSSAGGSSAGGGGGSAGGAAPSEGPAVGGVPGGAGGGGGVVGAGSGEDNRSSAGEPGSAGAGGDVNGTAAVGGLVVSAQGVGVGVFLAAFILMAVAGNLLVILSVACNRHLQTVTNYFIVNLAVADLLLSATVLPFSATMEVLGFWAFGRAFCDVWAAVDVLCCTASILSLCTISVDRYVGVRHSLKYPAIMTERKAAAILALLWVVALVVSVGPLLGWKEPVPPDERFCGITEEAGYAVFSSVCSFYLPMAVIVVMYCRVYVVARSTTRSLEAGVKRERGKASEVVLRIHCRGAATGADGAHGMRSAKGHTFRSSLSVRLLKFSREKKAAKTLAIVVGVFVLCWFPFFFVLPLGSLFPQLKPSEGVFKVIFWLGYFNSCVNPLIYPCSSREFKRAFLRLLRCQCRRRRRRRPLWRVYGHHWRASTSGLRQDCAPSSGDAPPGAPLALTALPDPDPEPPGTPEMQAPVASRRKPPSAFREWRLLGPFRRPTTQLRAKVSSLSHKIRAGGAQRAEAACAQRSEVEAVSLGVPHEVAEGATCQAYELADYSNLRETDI

[4] = molecular target: Adrenergic receptors; alpha-1 A & B (Homo sapiens) (UniProt P35348+P35368); assay: Ratio of binding affinity towards Alpha1b to Alpha-1A; assay type: protein assay; procedure, shortened: as §1
[5] = tested on: Alpha-1D/Alpha-1A adrenergic receptor (Homo sapiens); assay: Ratio of binding affinity towards Alpha1d to Alpha-1A

Row | Structure (SMILES) | Ki [1] [nM] | Ki [2] [nM] | Ki [3] [nM] | Ratio [4] | Ratio [5]
1 | CC(C)Oc1ccccc1N1CCN(CC(O)CNC(=O)c2ccc3c(c2)C(=O)N(c2ccc(Cl)cc2)C3=O)CC1 (stereo not given) | 606 | 0.95 | 55 | 640 | 
2 | CCOc1ccccc1N1CCN(CC(O)CNC(=O)c2ccc3c(c2)C(=O)N(c2cccc(F)c2)C3=O)CC1 (stereo not given) | > 2000 | 4.25 | 137 | > 470 | 
3 | CC(C)Oc1ccccc1N1CCN(CC(O)CNC(=O)c2ccc3c(c2)C(=O)N(c2cccc(F)c2)C3=O)CC1 (stereo not given) | > 2000 | 1.5 | 75 | > 1220 | 
4 | CC(C)Oc1ccccc1N1CCN(CC(O)CNC(=O)c2ccc3c(c2)C(=O)N(c2ccc(O)cc2)C3=O)CC1 (stereo not given) | > 2000 | 0.88 | 28 | > 2270 | 
5 | COc1ccc(N2C(=O)c3ccc(C(=O)NCC(O)CN4CCN(c5ccccc5OC(C)C)CC4)cc3C2=O)cc1 (stereo not given) | > 2000 |  | 51 |  | 
6 | CC(C)Oc1ccccc1N1CCN(CC(O)CNC(=O)c2ccc3c(c2)C(=O)N(c2ccc([N+](=O)[O-])cc2)C3=O)CC1 (stereo not given) | > 2000 | 1.8 | 38 | > 1110 | 
7 | COc1ccc(N2C(=O)c3ccc(C(=O)NC[C@@H](O)CN4CCN(c5ccccc5OC(C)C)CC4)cc3C2=O)cc1 | > 2000 |  | 52 |  | 
8 | COc1ccccc1N1C(=O)c2ccc(C(=O)NCC(O)CN3CCN(c4ccccc4OC(C)C)CC3)cc2C1=O (stereo not given) | 1640 | 1.47 | 72 | 1110 | 
9 | CC(C)Oc1ccccc1N1CCN(CCCNC(=O)c2ccc3c(c2)C(=O)N(c2ccc(N(C)C)cc2)C3=O)CC1 | 465 | 0.18 | 15 | 2580 | 
10 | COc1ccccc1N1CCN(CC(O)CNC(=O)c2ccc3c(c2)C(=O)N(c2cccc(F)c2)C3=O)CC1 (stereo not given) | > 2000 | 22 | 540 | > 90 | 
11 | COC(CNC(=O)c1ccc2c(c1)C(=O)N(c1cccc(F)c1)C2=O)CN1CCN(c2ccccc2OC(C)C)CC1 (stereo not given) | > 2000 | 6.9 | 407 | > 290 | 
12 | CC(C)Oc1ccccc1N1CCN(CC(O)CNC(=O)c2ccc3c(c2)C(=O)N(c2ccc(N(C)C)cc2)C3=O)CC1 (stereo not given) | > 2000 | 0.8 | 40 | > 2000 | 
13 | Cc1ccc(N2C(=O)c3ccc(C(=O)NCC(O)CN4CCN(c5ccccc5OC(C)C)CC4)cc3C2=O)cc1 (stereo not given) | > 2000 | 0.66 | 62 | > 3030 | 
14 | CC(C)Oc1ccccc1N1CCN(CC(O)CNC(=O)c2ccc3c(c2)C(=O)N(c2ccc(F)cc2)C3=O)CC1 (stereo not given) | > 1660 | 1.5 | 111 | > 1100 | 
15 | CC(C)Oc1ccccc1N1CCN(CC(O)CNC(=O)c2ccc3c(c2)C(=O)N(c2cccc(Cl)c2)C3=O)CC1 (stereo not given) | 605 | 0.76 | 41 | 800 | 54
16 | CC(C)Oc1ccccc1N1CCN(CC(O)CNC(=O)c2ccc3c(c2)C(=O)N(c2ccc(Cl)c(Cl)c2)C3=O)CC1 (stereo not given) | 1230 | 1.19 | 51 | 1030 | 43
17 | COc1ccc(N2C(=O)c3ccc(C(=O)NCC(O)CN4CCN(c5ccccc5OC(C)C)CC4)cc3C2=O)cc1OC (stereo not given) | > 2000 | 0.98 | 56 | > 2040 | 57
18 | COc1ccc(N2C(=O)c3ccc(C(=O)NC[C@H](O)CN4CCN(c5ccccc5OC(C)C)CC4)cc3C2=O)cc1 | > 1750 |  | 124 |  | 
19 | CC(C)Oc1ccccc1N1CCN(C[C@H](O)CNC(=O)c2ccc3c(c2)C(=O)N(c2cccc(F)c2)C3=O)CC1 | > 2000 | 8 | 63 | > 250 | 
20 | COc1cc(N2C(=O)c3ccc(C(=O)NCC(O)CN4CCN(c5ccccc5OC(C)C)CC4)cc3C2=O)cc(OC)c1OC (stereo not given) | > 2000 | 1.22 | 152 | > 1640 | 125
21 | CC(C)Oc1ccccc1N1CCN(CC(O)CNC(=O)c2ccc3c(c2)C(=O)N(c2ccc(C(C)(C)C)cc2)C3=O)CC1 (stereo not given) | > 2000 | 3.05 | 75 | > 650 | 
22 | CC(C)Oc1ccccc1N1CCN(C[C@@H](O)CNC(=O)c2ccc3c(c2)C(=O)N(c2ccc(O)cc2)C3=O)CC1 | > 2000 | 0.46 | 137 | > 4350 | 
23 | CC(C)Oc1ccccc1N1CCN(CC(O)CNC(=O)c2ccc3c(c2)C(=O)N(c2ccccc2)C3=O)CC1 (stereo not given) | > 2000 | 0.9 | 65 | > 1820 | 72
24 | Cc1cccc(N2C(=O)c3ccc(C(=O)NCC(O)CN4CCN(c5ccccc5OC(C)C)CC4)cc3C2=O)c1 (stereo not given) | > 2000 | 0.9 | 73 | > 2220 | 
25 | CC(C)Oc1ccccc1N1CCN(CCCNC(=O)c2ccc3c(c2)C(=O)N(c2ccc(O)cc2)C3=O)CC1 | 255 | 0.2 | 10 | 1270 | 50
